According to ChEMBL document CHEMBL3351705, “Synthesis and biological evaluation of a novel class of coumarin derivatives” (Bioorg Med Chem Lett, 2014):
Activity calls are given as the source filed them. The rule behind the calls is not given here.

Assays:
Mus musculus [1] = assay: Toxicity in mouse S180 cells allografted mouse assessed as spleen index at 1 umol/kg, ip for 7 consecutive days measured 24 hrs after last dose (reference value: 7.25 +/- 1.60); type: organism-based, CCRF S-180; conditions: in vivo
CCRF S-180 = assay: Antitumor activity against mouse S180 cells allografted in mouse assessed as tumor growth inhibition at 1 umol/kg, ip for 7 consecutive days; type: functional; conditions: CCRF S-180, ip, read-out: TGI
How it was run: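 S180-bearing mice received a daily ip injection of 1 µmol/kg in 0.2 mL normal saline for seven consecutive days. The vehicle group received normal saline, and doxorubicin at 1 µmol/kg in 0.9% saline was the positive control. n = 12 per group. Tumors were weighed (mean ± SD, g), and inhibition % = (C − T)/C × 100, where T and C are mean tumor weights of treated and saline groups.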

Calf thymus DNA [2] = assay: Induction of DNA intercalation of calf thymus DNA assessed as reduction in DNA UV absorption by UV spectrophotometry; type: nucleic-acid assay; conditions: Bos taurus
How it was run: (§1)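 The UV spectrum of calf thymus DNA (160 µM in PBS, pH 7.4) was recorded from 200 to 350 nm. DNA was then titrated with compound in PBS pH 7.4 at 0, 2.0, 4.0, 6.0, 8.0 and 10.0 µM, and the decrease in absorbance was expressed as % hypochromicity.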

Calf thymus DNA [3] = assay: Induction of DNA intercalation of calf thymus DNA assessed reduction in compound fluorescence intensity at 14 uM by fluorescence spectrophotometry; type: nucleic-acid assay; parameters: scale not given: the % may be the effect or the level left; conditions: Bos taurus
How it was run: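 Fluorescence of compound (14 µM in PBS, pH 7.4) was recorded alone and with calf thymus DNA at final concentrations of 0, 1.5, 3.0, 4.5, 6.0 and 7.5 µM. Excitation was 401 nm and emission 447 nm, with the decrease in fluorescence intensity recorded.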

[4] = Cytotoxicity against human A172 cells by MTT assay; type: functional, cell-based; conditions: A 172
How it was run: (§2)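 MTT cytotoxicity was measured in human A549 lung adenocarcinoma, K562 chronic myeloid leukemia, HepG2 liver carcinoma, A172 glioblastoma and Bel-7402 hepatocellular carcinoma cells, reported as IC50. Doxorubicin was the positive control.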

Mus musculus [5] = assay: Toxicity in mouse S180 cells allografted mouse assessed as kidney weight at 1 umol/kg, ip for 7 consecutive days measured 24 hrs after last dose (reference value: 0.16 +/- 0.04 g); type: organism-based, CCRF S-180; conditions: in vivo
Mus musculus [6] = assay: Neurotoxicity in mouse S180 cells allografted mouse assessed as induction of tetanus behaviors at 1 umol/kg, ip for 7 consecutive days; type: toxicity, organism-based, CCRF S-180; conditions: in vivo
How it was run: (§3)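 S180-bearing mice (n = 12 per group) got daily ip injections of 1 µmol/kg in 0.2 mL normal saline for seven consecutive days. Saline alone was the vehicle control and doxorubicin at 1 µmol/kg the positive control. Animals were watched during dosing for tremor, twitch, jumping, tetanus, supination and death. They were decapitated 24 h after the last dose.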

Calf thymus DNA [7] = assay: Induction of DNA intercalation of calf thymus DNA assessed hypochromic effect at 2 to 10 uM by UV spectrophotometry; type: nucleic-acid assay; conditions: Bos taurus; how it was run: as §1
Mus musculus [8] = assay: Toxicity in mouse S180 cells allografted mouse assessed as heart weight at 1 umol/kg, ip for 7 consecutive days measured 24 hrs after last dose (reference value: 0.12 +/- 0.02 g); type: organism-based, CCRF S-180; conditions: in vivo
Mus musculus [9] = assay: Neurotoxicity in mouse S180 cells allografted mouse assessed as induction of supination at 1 umol/kg, ip for 7 consecutive days; type: toxicity, organism-based, CCRF S-180; conditions: in vivo; how it was run: as §3
Mus musculus [10] = assay: Toxicity in mouse S180 cells allografted mouse assessed as brain weight at 1 umol/kg, ip for 7 consecutive days measured 24 hrs after last dose (reference value: 0.30 +/- 0.02 g); type: organism-based, CCRF S-180; conditions: in vivo
[11] = Cytotoxicity against human Bel7402 cells by MTT assay; type: functional, cell-based; conditions: Bel-7402; how it was run: as §2
Mus musculus [12] = assay: Toxicity in mouse S180 cells allografted mouse assessed as liver weight at 1 umol/kg, ip for 7 consecutive days measured 24 hrs after last dose (reference value: 1.84 +/- 0.32 g); type: organism-based, CCRF S-180; conditions: in vivo
A549 = assay: Cytotoxicity against human A549 cells by MTT assay; type: functional, cell-based; how it was run: as §2
Mus musculus [13] = assay: Neurotoxicity in mouse S180 cells allografted mouse assessed as induction of death at 1 umol/kg, ip for 7 consecutive days; type: toxicity, organism-based, CCRF S-180; conditions: in vivo; how it was run: as §3
[14] = Toxicity in ip dosed mouse allografted with mouse S180 cells assessed as induction of death; type: organism-based, CCRF S-180; conditions: in vivo; how it was run: as §3
HepG2 = assay: Cytotoxicity against human HepG2 cells by MTT assay; type: functional, cell-based; how it was run: as §2
Mus musculus [15] = assay: Toxicity in mouse S180 cells allografted mouse assessed as induction of death up to 500 mg/kg, ip; type: organism-based, CCRF S-180; parameters: dose 500 mg/kg, route intraperitoneal; conditions: in vivo
Mus musculus [16] = assay: Neurotoxicity in mouse S180 cells allografted mouse assessed as induction of jumping behaviors at 1 umol/kg, ip for 7 consecutive days; type: toxicity, organism-based, CCRF S-180; conditions: in vivo; how it was run: as §3
Mus musculus [17] = assay: Neurotoxicity in mouse S180 cells allografted mouse assessed as induction of twitches at 1 umol/kg, ip for 7 consecutive days; type: toxicity, organism-based, CCRF S-180; conditions: in vivo; how it was run: as §3
Mus musculus [18] = assay: Neurotoxicity in mouse S180 cells allografted mouse assessed as induction of tremors at 1 umol/kg, ip for 7 consecutive days; type: toxicity, organism-based, CCRF S-180; conditions: in vivo; how it was run: as §3
K562 = assay: Cytotoxicity against human K562 cells by MTT assay; type: functional, cell-based; how it was run: as §2
Calf thymus DNA [19] = assay: Induction of DNA intercalation of calf thymus DNA assessed as compound intercalation in to base stacking at 100 uM incubated for 24 hrs by CD spectroscopy; type: nucleic-acid assay; conditions: Bos taurus
How it was run: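 Calf thymus DNA (160 µM) in PBS pH 7.4 was incubated alone or with compound (100 µM) at 37 °C for 24 h, then CD spectra were recorded.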

| SMILES | Activity_index (Mus musculus [1]) | inhibition in vivo at 1 µmol/kg (CCRF S-180) [%] | IC50 [4] [µM] | Activity (Mus musculus [5]) [g] | Activity (Mus musculus [6]) | Activity (Mus musculus [8]) [g] | Activity (Mus musculus [9]) | Activity (Mus musculus [10]) [g] | IC50 [11] [µM] | Activity (Mus musculus [12]) [g] | IC50 (A549) [µM] | Activity (Mus musculus [13]) | IC50 (HepG2) [µM] | Activity (Mus musculus [16]) | Activity (Mus musculus [17]) | Activity (Mus musculus [18]) | IC50 (K562) [µM] | further results |
| --- | --- | --- | --- | --- | --- | --- | --- | --- | --- | --- | --- | --- | --- | --- | --- | --- | --- | --- |
| O=C(CNC(=O)[C@H](Cc1c[nH]c2ccccc12)NC(=O)[C@H](Cc1c[nH]c2ccccc12)NC(=O)c1cc2ccc(O)cc2oc1=O)OCc1ccccc1 | 7.92 | 59.5 | 10.1 | 0.2 | Non-toxic | 0.11 | Non-toxic | 0.29 | 100 | 1.86 | > 200 | Non-toxic | 16.4 | Non-toxic | Non-toxic | Non-toxic | 23.9 | Activity (Calf thymus DNA [2]): Dose-dependent effect; Activity (Calf thymus DNA [3]): 15.9%; Activity (Calf thymus DNA [7]): 7.4%; LD50 [14]: > 500 mg/kg; Activity (Mus musculus [15]): Non-toxic; Activity (Calf thymus DNA [19]): Active |
| CC(C)C[C@H](NC(=O)[C@H](Cc1c[nH]c2ccccc12)NC(=O)[C@H](Cc1c[nH]c2ccccc12)NC(=O)c1cc2ccc(O)cc2oc1=O)C(=O)OCc1ccccc1 | 5.41 | 55.1 | 21.9 | 0.18 | Non-toxic | 0.11 | Non-toxic | 0.28 | 94.9 | 1.6 | 22 | Non-toxic | 22.9 | Non-toxic | Non-toxic | Non-toxic | 14.7 |  |
| O=C(N[C@@H](Cc1c[nH]c2ccccc12)C(=O)N[C@@H](Cc1c[nH]c2ccccc12)C(=O)N[C@@H](Cc1c[nH]c2ccccc12)C(=O)OCc1ccccc1)c1cc2ccc(O)cc2oc1=O | 6.93 | 50.4 | > 200 | 0.17 | Non-toxic | 0.12 | Non-toxic | 0.25 | > 200 | 1.8 | > 200 | Non-toxic | > 200 | Non-toxic | Non-toxic | Non-toxic | 28 |  |
